The values below come from ChEMBL document CHEMBL1145888, “Prazosin-related compounds. Effect of transforming the piperazinylquinazoline moiety into an aminomethyltetrahydroacridine system on the affinity for alpha1-adrenoreceptors” (J Med Chem, 2003).

Experiment [1] has as its target T1, Alpha-1D adrenergic receptor (Rattus norvegicus) (UniProt P23944).
T1 sequence (whole entry): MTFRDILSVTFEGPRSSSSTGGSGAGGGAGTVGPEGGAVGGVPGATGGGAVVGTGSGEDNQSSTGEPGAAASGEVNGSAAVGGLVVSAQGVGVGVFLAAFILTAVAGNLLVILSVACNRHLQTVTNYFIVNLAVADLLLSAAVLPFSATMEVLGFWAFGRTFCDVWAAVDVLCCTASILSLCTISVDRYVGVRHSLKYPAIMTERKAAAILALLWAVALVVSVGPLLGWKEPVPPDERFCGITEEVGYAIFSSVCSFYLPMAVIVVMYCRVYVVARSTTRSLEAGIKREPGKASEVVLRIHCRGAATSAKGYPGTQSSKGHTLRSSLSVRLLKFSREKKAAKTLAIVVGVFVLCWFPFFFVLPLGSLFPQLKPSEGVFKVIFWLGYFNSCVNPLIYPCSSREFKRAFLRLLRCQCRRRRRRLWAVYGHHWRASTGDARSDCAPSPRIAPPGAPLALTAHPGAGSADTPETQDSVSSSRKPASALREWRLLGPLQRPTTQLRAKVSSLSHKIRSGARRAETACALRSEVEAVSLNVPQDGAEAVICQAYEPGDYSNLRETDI
The experiment can be described thus: Affinity was evaluated against Alpha-1D adrenergic receptor in isolated rat aorta expressed as pKB. The format is tissue-based. An outline of the steps: (§1)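 Isolated rat tissue; isometric contractions recorded via force transducer, with parallel tissues receiving no antagonist to check for sensitivity drift. A control agonist cumulative concentration-response curve was run, then antagonist equilibrated 30 min before a repeat curve. Responses were taken as % of the control maximum. pKB (±SE) was calculated by van Rossum at one concentration (0.1-10 µM range), each tested 4-5 times.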

Experiment [2] has as its target T2, Alpha-1B adrenergic receptor (Rattus norvegicus) (UniProt P15823).
T2 sequence (whole entry): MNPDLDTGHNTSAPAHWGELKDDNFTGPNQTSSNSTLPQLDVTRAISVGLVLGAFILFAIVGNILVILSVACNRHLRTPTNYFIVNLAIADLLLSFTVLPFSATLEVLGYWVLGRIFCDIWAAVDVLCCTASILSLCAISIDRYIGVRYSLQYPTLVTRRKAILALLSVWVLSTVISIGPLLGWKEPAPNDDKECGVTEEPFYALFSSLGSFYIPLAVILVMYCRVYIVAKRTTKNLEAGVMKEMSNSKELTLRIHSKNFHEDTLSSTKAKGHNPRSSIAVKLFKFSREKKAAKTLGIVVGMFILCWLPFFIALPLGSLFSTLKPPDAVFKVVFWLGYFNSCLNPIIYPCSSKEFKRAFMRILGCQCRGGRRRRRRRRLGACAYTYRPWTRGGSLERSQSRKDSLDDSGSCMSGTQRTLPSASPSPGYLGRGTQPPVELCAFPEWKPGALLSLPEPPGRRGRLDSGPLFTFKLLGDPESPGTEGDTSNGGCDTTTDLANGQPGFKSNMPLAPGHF
The experiment can be described thus: Affinity was evaluated against Alpha-1B adrenoceptor in isolated rat spleen expressed as pKB. The format is tissue-based. An outline of the steps: as §1

In experiment [3] the target is T3, Alpha-1A adrenergic receptor (Homo sapiens, UniProt P35348).
T3 sequence (P35348 whole entry): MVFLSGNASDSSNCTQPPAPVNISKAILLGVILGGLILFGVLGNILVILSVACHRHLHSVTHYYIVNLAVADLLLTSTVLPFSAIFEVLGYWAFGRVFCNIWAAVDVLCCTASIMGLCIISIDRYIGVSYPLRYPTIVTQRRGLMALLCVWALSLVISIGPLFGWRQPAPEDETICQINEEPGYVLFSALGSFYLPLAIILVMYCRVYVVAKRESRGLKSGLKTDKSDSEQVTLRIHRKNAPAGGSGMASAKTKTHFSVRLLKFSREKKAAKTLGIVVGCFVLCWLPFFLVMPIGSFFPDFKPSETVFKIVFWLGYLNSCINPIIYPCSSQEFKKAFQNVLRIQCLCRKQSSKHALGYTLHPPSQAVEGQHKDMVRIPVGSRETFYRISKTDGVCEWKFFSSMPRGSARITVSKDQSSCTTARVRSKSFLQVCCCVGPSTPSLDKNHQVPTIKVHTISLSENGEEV
The experiment can be described thus: Binding affinity measured in CHO cells expressing human cloned Alpha-1A adrenergic receptor expressed as pKi. The class given is cell-based.

In experiment [4] the target is T4, Alpha-1B adrenergic receptor (Homo sapiens, UniProt P35368).
T4 sequence (P35368 whole entry): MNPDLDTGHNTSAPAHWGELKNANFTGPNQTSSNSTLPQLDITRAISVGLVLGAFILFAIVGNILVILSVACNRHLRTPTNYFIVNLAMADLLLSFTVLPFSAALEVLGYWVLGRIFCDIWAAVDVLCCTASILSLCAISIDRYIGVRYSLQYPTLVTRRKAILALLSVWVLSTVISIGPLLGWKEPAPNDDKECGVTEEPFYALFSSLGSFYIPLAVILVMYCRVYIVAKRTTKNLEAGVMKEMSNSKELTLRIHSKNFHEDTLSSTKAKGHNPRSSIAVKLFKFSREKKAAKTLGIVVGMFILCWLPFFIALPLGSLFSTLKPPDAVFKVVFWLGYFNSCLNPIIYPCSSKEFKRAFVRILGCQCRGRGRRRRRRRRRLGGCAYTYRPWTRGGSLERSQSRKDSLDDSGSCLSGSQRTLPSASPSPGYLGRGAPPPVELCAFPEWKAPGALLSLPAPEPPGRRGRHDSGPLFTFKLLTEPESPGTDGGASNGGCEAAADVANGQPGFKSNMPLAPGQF
The experiment can be described thus: Binding affinity measured in CHO cells expressing human cloned Alpha-1B adrenergic receptor expressed as pKi. The class given is cell-based.

The target of experiment [5] is T5, Alpha-1A adrenergic receptor (Rattus norvegicus) (UniProt P43140).
T5 sequence (whole entry): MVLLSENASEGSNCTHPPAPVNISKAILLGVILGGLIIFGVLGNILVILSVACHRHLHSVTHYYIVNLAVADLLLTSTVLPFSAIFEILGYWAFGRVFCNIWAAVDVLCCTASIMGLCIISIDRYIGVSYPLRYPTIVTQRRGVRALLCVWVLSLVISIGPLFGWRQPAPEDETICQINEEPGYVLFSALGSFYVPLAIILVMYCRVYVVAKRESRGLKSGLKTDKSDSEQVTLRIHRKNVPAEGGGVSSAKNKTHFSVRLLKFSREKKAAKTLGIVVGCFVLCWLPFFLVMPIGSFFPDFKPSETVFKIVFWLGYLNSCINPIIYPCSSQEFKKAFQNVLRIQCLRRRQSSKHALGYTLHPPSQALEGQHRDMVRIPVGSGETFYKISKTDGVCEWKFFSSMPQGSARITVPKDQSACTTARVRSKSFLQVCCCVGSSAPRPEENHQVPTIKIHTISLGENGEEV
The settings on record: Vas deferens.

Experiment [6] addresses T6, Alpha-1D adrenergic receptor (Homo sapiens, UniProt P25100).
T6 sequence (P25100 whole entry): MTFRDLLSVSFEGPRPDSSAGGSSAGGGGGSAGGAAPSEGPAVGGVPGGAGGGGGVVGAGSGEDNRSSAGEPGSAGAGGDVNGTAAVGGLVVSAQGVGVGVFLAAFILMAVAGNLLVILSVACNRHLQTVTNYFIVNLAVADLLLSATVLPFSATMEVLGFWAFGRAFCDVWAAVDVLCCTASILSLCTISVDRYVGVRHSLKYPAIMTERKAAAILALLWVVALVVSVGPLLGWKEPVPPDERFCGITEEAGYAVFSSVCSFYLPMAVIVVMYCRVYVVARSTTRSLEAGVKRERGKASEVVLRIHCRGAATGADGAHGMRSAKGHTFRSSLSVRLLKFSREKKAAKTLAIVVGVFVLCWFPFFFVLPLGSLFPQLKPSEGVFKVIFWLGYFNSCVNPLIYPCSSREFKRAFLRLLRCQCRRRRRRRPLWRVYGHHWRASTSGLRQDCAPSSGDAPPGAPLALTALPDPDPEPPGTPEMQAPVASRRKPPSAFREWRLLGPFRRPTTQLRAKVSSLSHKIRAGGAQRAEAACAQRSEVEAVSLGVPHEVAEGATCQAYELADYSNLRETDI
The experiment can be described thus: Binding affinity measured in CHO cells expressing human cloned Alpha-1D adrenergic receptor expressed as pKi. The class given is cell-based.

For experiment [7], the target named is T1, Alpha-1D adrenergic receptor (Rattus norvegicus). The settings on record: Aorta.
The target of experiment [8] is T2, Alpha-1B adrenergic receptor (Rattus norvegicus). The experiment can be described thus: Affinity was evaluated against Alpha-1B adrenergic receptor in isolated rat spleen expressed as pKB. The class given is tissue-based. In short, it runs like this: as §1

Structures are written as SMILES.

What is called pKB is the KB on a negative log10 scale, so that one unit is a factor of ten. A lower pKB goes with a high KB. The Ki is a dissociation constant, usually derived from enzyme kinetics or from competition with a known ligand. High values mean weaker binding, low ones tighter binding.

In the case of `COc1cc2nc3c(c(O)c2cc1OC)CCC(CNCCOc1c(OC)cccc1OC)C3` (configuration not stated), the pKB in experiment [1] came out at 5.92; in experiment [2], 7.05; in experiment [5] it was 6.24. Moreover, the Ki in experiment [3] was 1700 nM; in experiment [4], 219 nM; in experiment [6], 389 nM.
Turning to `COc1cc2nc3c(c(N)c2cc1OC)CCCC(CNC(=O)c1ccco1)C3` (configuration not stated), the pKB in experiment [2] stood at 6.92; in experiment [7], 6.94; in experiment [5] it was 6.34.
Take `COc1cc2nc3c(c(N)c2cc1OC)CCC(CNC(=O)c1cccc(C(F)(F)F)c1)C3` (configuration not stated): the pKB in experiment [1] was 7.58; in experiment [2], 7.36; in experiment [5], 7.16. The Ki was 31.6 nM in experiment [3], 12.6 nM in experiment [4] and 25.1 nM in experiment [6].
As to `COc1cc2nc3c(c(N)c2cc1OC)CCC(CNC(=O)c1ccc(C(F)(F)F)cc1)C3` (configuration not stated), the pKB was found to be 6.67 in experiment [1], 7.2 in experiment [2] and 6.08 in experiment [5]. For the same molecule, the Ki was 85.1 nM in experiment [3], 8.91 nM in experiment [4] and 19.1 nM in experiment [6].
For the molecule `COc1cc2nc3c(c(N)c2cc1OC)CCC(CNCCOc1c(OC)cccc1OC)C3` (configuration not stated), the pKB came out at 7.2 in experiment [2], 6.39 in experiment [7] and 5.7 in experiment [5]. Moreover, the Ki is 977 nM in experiment [3], 39.8 nM in experiment [4] and 200 nM in experiment [6].
As for `COc1cccc(OC)c1OCCNCC1COc2ccccc2O1` (configuration not stated), the pKB in experiment [2] worked out at 8.2; in experiment [7], 8.85; in experiment [5], 9.48.
For the molecule `COc1cc2nc3c(c(N)c2cc1OC)CCC(CNC(=O)c1ccccc1)C3` (configuration not stated), the pKB was 6.63 in experiment [1], 7.19 in experiment [2] and 6.67 in experiment [5].
Take `COc1cc2nc3c(c(O)c2cc1OC)CCC(CNC(=O)c1ccco1)C3` (configuration not stated): the pKB is 6.95 in experiment [2], 6.41 in experiment [7] and 5.76 in experiment [5]. Also, the Ki was 2570 nM in experiment [3], 295 nM in experiment [4] and 1150 nM in experiment [6].
Regarding `COc1cc2nc3c(c(N)c2cc1OC)CC(CNC(=O)c1ccco1)C3` (configuration not stated), the pKB in experiment [1] was determined as 6.11; in experiment [2], 6.82; in experiment [5] it was 6.26. In addition, the inhibition constant (Ki) in experiment [3] was 158 nM; in experiment [4], 79.4 nM; in experiment [6], 200 nM.
Turning to `COc1cc2nc3c(c(N)c2cc1OC)CCC(CNC(=O)c1ccco1)C3` (configuration not stated), the Ki in experiment [3] is 95.5 nM; in experiment [4], 12.3 nM; in experiment [6] it was 15.8 nM. The pKB in experiment [8] came out at 7.3; in experiment [7], 7.47; in experiment [5] it was 6.52.
Take `COc1cc2nc3c(c(N)c2cc1OC)CCC(CNC(=O)c1ccccc1C(F)(F)F)C3` (configuration not stated): the pKB amounted to 6.85 in experiment [1], 7.33 in experiment [2] and 6.47 in experiment [5]. Also, the inhibitory constant (Ki) was 288 nM in experiment [3], 7.41 nM in experiment [4] and 24.5 nM in experiment [6].
